{"data": "Measurements collected from several papers", "PFF0160c": "Dihydroorotate dehydrogenase (quinone), mitochondrial (PFF0160c, Plasmodium falciparum, UniProt Q08210)", "PFF0160c E182D": "Dihydroorotate dehydrogenase (quinone), mitochondrial (PFF0160c, Plasmodium falciparum, UniProt Q08210, E182D)", "note": "Lines come from different studies, so protocols differ."}
{"SMILES": "COc1ccc(-n2ccnc2SCC(=O)Nc2cc(C)ccc2C)c(OC)c1", "target": "PFF0160c", "assay": "enzyme activity, inhibitor, absorbance", "IC50 [µM]": 0.324}
{"SMILES": "Cc1nc(Nc2ccc(S(F)(F)(F)(F)F)cc2)c2c(C)noc2n1", "target": "PFF0160c", "assay": "enzyme activity, inhibitor, absorbance", "IC50 [µM]": 0.036}
{"SMILES": "Cc1c(C2(c3cccc(C(F)(F)F)c3)CC2)c[nH]c1C(=O)NC(C)c1nc[nH]n1 (stereo not shown)", "target": "PFF0160c", "assay": "enzyme activity, inhibitor, absorbance", "IC50 [µM]": 30}
{"SMILES": "Cc1noc2nc(C(F)(F)F)nc(NC3Cc4cc(F)c(F)cc4C3)c12", "target": "PFF0160c", "assay": "enzyme activity, inhibitor, absorbance", "IC50 [µM]": 0.11}
{"SMILES": "CC[C@H]1NC(=O)[C@@H]2CSC(=N2)[C@H](Cc2ccccc2)N(C)C(=O)[C@@H]2CCCN2C(=O)[C@H](C(C)C)N(C)C(=O)[C@H](Cc2ccccc2)OC(=O)[C@H](C)[C@@H](C)NC(=O)[C@@H]([C@@H](C)O)NC(=O)[C@@H](CC(C)C)N(C)C(=O)[C@@H]2CSC1=N2", "target": "Vitamin K-dependent protein C (PROC, Homo sapiens, UniProt P04070)", "assay": "enzyme activity, inhibitor", "IC50 [µM]": 62}
{"SMILES": "COc1ccccc1C1CN(CCNC(=O)c2nc(C)c[nH]2)Cc2ccccc2O1 (stereo not shown)", "target": "PFF0160c", "assay": "enzyme activity, inhibitor, absorbance", "IC50 [µM]": 3.01}
{"SMILES": "COc1cc(Nc2ncc(F)c(Nc3ccc4c(n3)NC(=O)C(C)(C)O4)n2)cc(OC)c1OC", "target": "cGMP-specific 3',5'-cyclic phosphodiesterase (PDE5A, Homo sapiens, UniProt O76074)", "assay": "enzyme activity, inhibitor", "IC50 [µM]": 0.316}
{"SMILES": "Cc1c(Cc2ccc(F)c(F)c2)c[nH]c1C(=O)NC(C)c1nc[nH]n1 (stereo not shown)", "target": "PFF0160c", "assay": "enzyme activity, inhibitor, absorbance", "IC50 [µM]": "> 100"}
{"SMILES": "CN(C)S(=O)(=O)c1ccc(Sc2ccccc2)c(C(=O)N2CCCC(C(N)=O)C2)c1 (stereo not shown)", "target": "PFF0160c", "assay": "enzyme activity, inhibitor, absorbance", "IC50 [µM]": 3.67}
{"SMILES": "CC(CCc1ccccc1)NC(C)C(O)c1ccc(O)cc1 (stereo not shown)", "target": "Kappa-type opioid receptor (OPRK1, Homo sapiens, UniProt P41145)", "assay": "ligand displacement, radioligand", "IC50 [µM]": 4.98}
{"SMILES": "COc1ccc(C(=O)NCC(C)(C)c2nc(-c3ccc(Cl)c(O)c3)c(-c3ccncc3)[nH]2)cc1OCCN(C(C)C)C(C)C", "target": "PFF0160c", "assay": "enzyme activity, inhibitor, absorbance", "IC50 [µM]": "> 10"}
{"SMILES": "Cc1cc(C(C)NC(=O)c2[nH]cc(Cc3ccc(C(F)(F)F)nc3)c2C)n[nH]1 (stereo not shown)", "target": "PFF0160c", "assay": "enzyme activity, inhibitor, absorbance", "IC50 [µM]": 0.1}
{"SMILES": "CCc1nc2nc(C)cc(Nc3ccc4c(c3)OCCO4)n2n1", "target": "PFF0160c E182D", "assay": "enzyme activity, inhibitor, absorbance", "IC50 [µM]": "> 10"}
{"SMILES": "Cc1cc(C(C)NC(=O)c2[nH]cc(-c3n[nH]c4cc(C(F)(F)F)ccc34)c2C)no1 (stereo not shown)", "target": "PFF0160c", "assay": "enzyme activity, inhibitor, absorbance", "IC50 [µM]": "> 100"}
{"SMILES": "O=S(=O)(O)c1nc2ccccc2[nH]1", "target": "racE (Bacillus subtilis, UniProt P94556, N75A)", "assay": "enzyme activity, inhibitor, absorbance", "IC50 [µM]": 890}
{"SMILES": "Cc1nc(Nc2ccc(C)c(Cl)c2)c2c(C)noc2n1", "target": "PFF0160c", "assay": "enzyme activity, inhibitor, absorbance", "IC50 [µM]": 0.13}
{"SMILES": "Cn1cc(-c2ccc(-n3ccc(OCc4ccc(Cl)cn4)cc3=O)cn2)cn1", "target": "PFF0160c E182D", "assay": "enzyme activity, inhibitor, absorbance", "IC50 [µM]": 7.02}
{"SMILES": "Cc1c(Cc2ccc(C(F)(F)F)nc2)c[nH]c1C(=O)NC(C)c1cc(C(N)=O)[nH]n1 (stereo not shown)", "target": "PFF0160c", "assay": "enzyme activity, inhibitor, absorbance", "IC50 [µM]": 0.35}
{"SMILES": "Cc1noc2nc(C(F)(F)F)nc(Nc3ccc(S(F)(F)(F)(F)F)cc3)c12", "target": "PFF0160c", "assay": "enzyme activity, inhibitor, absorbance", "IC50 [µM]": 0.25}
